{
  "source": "ChEMBL document CHEMBL1154279",
  "about": "“Cytotoxic compounds from the stems of Cinnamomum tenuifolium” (J Nat Prod, 2009)",
  "key": {"LNCaP": {"test_system": "LNCaP", "test": "Cytotoxicity against human LNCAP cells after 72 hrs by XTT assay", "assay_type": "functional, cell-based", "conditions": "24 h, in the assay text read “after 24 hrs” for “after 72 hrs”", "outline": "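Prostate cancer cells in RPMI-1640 with 10% FBS, 37 °C, 5% CO2, grown to 70–80% confluence and treated at 0.1–100 µM for 24, 48 and 72 h. XTT labeling for 4 h at 37 °C, absorbance 450 nm (reference 650 nm) against control wells. IC50 derived from the mean of eight wells; taxol and cisplatin served as positive controls.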"}, "DU-145": {"test_system": "DU-145", "test": "Cytotoxicity against human DU145 cells after 72 hrs by XTT assay", "assay_type": "functional, cell-based", "conditions": "DU-145, 24 h, in the assay text read “after 24 hrs” for “after 72 hrs”"}},
  "data": [
    {"smiles": "C=C1OC(=O)/C(=C\\CCCCCCCCCCCCCCCCCCCCCCCCCC)[C@@H]1O", "note": "[TENUIFOLIDE A]", "values": [
      {"measurement": "IC50", "setting": "LNCaP", "result": 450, "unit": "µM"},
      {"measurement": "IC50", "setting": "DU-145", "result": 211, "unit": "µM"}
    ]}
  ]
}
